Data set [1] in a line: Biodistribution of ^68Ga-DOTA-RGD in MGC-803 tumor-bearing mice. Format: in vivo. As to conditions: BALB/c nude, mouse, tumor (MGC-803 xenograft), iv, 10 MBq, total radioactivity. Put shortly:
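Female BALB/c nude mice (4–5 weeks, SPF) bearing s.c. right-shoulder xenografts of 5 × 10^6 MGC-803 cells in PBS; cells grown in DMEM/10% FBS, 37 °C, 5% CO2. Injected 10 MBq radiotracer (740 MBq/μmol), killed at 60 and 180 min. Blocking by co-injection of excess unlabelled thiol peptide (50 mg/kg), 180 min. Ten tissues weighed and gamma-counted, expressed as %ID/g; n = 3.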

The subject of a further data set is inflamed tissue. Nature of the data set: Biodistribution of ^68Ga-DOTA-BSA in the turpentine oil inflammation model. Format: in vivo, mice. The conditions noted are these: 5–10 MBq, mean ± SD, n = 3. Summed up:
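Inflammation induced by s.c. injection of 30 μL turpentine oil into the right thigh of female mice (4–5 weeks old). Radiolabelled albumin tracer (5–10 MBq; 130 MBq/μmol) injected. Mice killed under anaesthesia at 30 and 60 min post-injection. Inflamed tissue and organs collected, weighed, gamma-counted, and expressed as %ID/g. n = 3, mean ± SD.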

Where a SMILES comes first, the peptide text is derived from it. [ ]: non-standard residue; d: D form. The star is where a group is joined. X1 = O=C(O)CN1CCN(CC(=O)O)CCN(CC(=O)NCCN2C(=O)CC(*)C2=O)CCN(CC(=O)O)CC1

Experimental findings from article PMC9909812 (ACS Omega, 2023) are described below.

Regarding `N=C(N)NCCC[C@@H]1NC(=O)[C@H](CSC2CC(=O)N(CCNC(=O)CN3CCN(CC(=O)O)CCN(CC(=O)O)CCN(CC(=O)O)CC3)C2=O)NC(=O)[C@H](CCCCN)NC(=O)[C@@H](Cc2ccc(O)cc2)NC(=O)[C@H](CC(=O)O)NC(=O)CNC1=O` (stereo partly shown) [^68Ga-DOTA-RGD, metal not drawn] (cyclo(RGD[dY]KC(X1))), in data set [1], the tissue uptake at 1 h was found to be 4.31 ± 0.93 %ID/g and the tissue uptake at 3 h stood at 8.3 ± 0.92 %ID/g.

In the case of “^68Ga-DOTA-BSA: ^68Ga-labeled DOTA-Mal conjugated to DTT-treated bovine serum albumin (HS-BSA)”, the “uptake in inflammatory tissues” value with inflamed tissue (0.5 h after injection) came out at 4.32 ± 1.10 % ID/g; with inflamed tissue (1 h after injection), 6.50 ± 0.40 % ID/g.
